CRFBP-R2 block: antagonists of CRF-BP/CRF-R2 complex, primary screen, cell-based, HEK293, calcium dye fluorescence, uHTS. CRF-induced calcium fluorescence. inhibition, % at 11.8 µM. 350,000 compounds, 0.59% hits;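 active = inhibition of the ligand-induced calcium signal above about 50% at the single tested concentration, limit read from the data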
CRFR2-BP ag: agonists of CRF-BP/CRF-R2 complex, primary screen, cell-based, HEK293, calcium dye fluorescence, uHTS; CRF-binding protein / CRF receptor 2 complex (human); calcium dye fluorescence (FLIPR); percent of saturating CRF peptide response; activation, % at 13.2 µM; 350,000 compounds, 0.46% hits; AID 588473, 2011;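 active = activation of at least 50%, plus an integration ratio under a set limit after plate pattern correction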
TRPN1 ag: zebrafish TRPN1 channel agonists, primary screen, cell-based, HEK293, calcium fluorescence. 220,000 compounds, 0.18% hits. HEK293 zebrafish TRPN1-YFP, Fluo-8 calcium fluorescence; 100% = response to 87 µM carbachol. activation, % at 3 µM;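 active = activation above its plate's cutoff, the mean activation of test wells on that plate plus 3 SD, cut at about 19% in these data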
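Assay system: Zebrafish TRPN1-YFP in HEK293 cells | Incubation: Dye loading 1 h at 37 °C, then 30 min room temperature | Measured by: Kinetic Fluo-8 fluorescence, ex 470-495, em 515-575 nm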
TRPML3 agonist: human TRPML3 channel agonists, primary screen, cell-based, HEK293 TRPML3-YFP, Fluo-8 calcium fluorescence, 3 µM. AID 1448, 2008. Mucolipin-3 (Homo sapiens), Q8TDD5. 100% = the carbachol control signal. activation, % at 3 µM. 220,000 compounds, 0.29% hits;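 active = activation above its plate's cutoff, the mean activation of the plate's test wells plus 3 SD, cut at about 12% in these data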
Target sequence (Q8TDD5 whole entry, looked up): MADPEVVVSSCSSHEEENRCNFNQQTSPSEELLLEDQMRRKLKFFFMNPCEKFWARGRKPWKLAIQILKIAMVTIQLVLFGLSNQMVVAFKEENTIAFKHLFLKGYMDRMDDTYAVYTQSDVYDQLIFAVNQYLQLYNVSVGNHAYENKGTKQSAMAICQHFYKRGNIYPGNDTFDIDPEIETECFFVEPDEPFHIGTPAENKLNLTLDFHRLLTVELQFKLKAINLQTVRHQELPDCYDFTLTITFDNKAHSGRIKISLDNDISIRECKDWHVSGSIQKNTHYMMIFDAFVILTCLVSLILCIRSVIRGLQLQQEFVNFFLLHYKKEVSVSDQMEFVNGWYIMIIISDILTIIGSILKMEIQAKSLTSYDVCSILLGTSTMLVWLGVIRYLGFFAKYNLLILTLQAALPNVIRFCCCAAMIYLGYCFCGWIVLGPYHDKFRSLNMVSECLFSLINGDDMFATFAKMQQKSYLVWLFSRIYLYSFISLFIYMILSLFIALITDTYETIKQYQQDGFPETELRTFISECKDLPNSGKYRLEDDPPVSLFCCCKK
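Test system: TRPML3-YFP stable HEK293 cells. Doses: single point at 3 µM. Incubation: dye loading 1 h 37 °C then 30 min ambient, 125 s read. Signal: Fluo-8 calcium dye fluorescence, ex 470-495, em 515-575 nm. Measure: percent activation from peak-to-basal fluorescence ratio, scaled between DMSO and carbachol.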
A number is an active result; . = inactive; / = no result shown. Most compounds without a hit are left out; they make up all but 1.2% or so of the library.

SMILES | CRFBP-R2 block | CRFR2-BP ag | TRPN1 ag | TRPML3 agonist
Cc1ccc(S(=O)(=O)N2CCCCC2)cc1C(=O)NCCc1ccccc1 | . | . | / | /
CCOC(=O)CC1C(=O)NCCN1c1nc2ccc(C)cn2c(=O)c1/C=C1\SC(=S)N(C(C)CC)C1=O (stereo not given) | / | / | 20.3 | .
COc1ccc(Nc2sc(C(=O)c3ccc(Cl)cc3)c(N)c2C(=O)Nc2ccccc2OC)cc1 | . | . | . | .
O=c1c2ccccc2sc2ccc(NCCCN3CCOCC3)cc12 | . | 102.1 | / | /
CNc1nc(Oc2ccccc2C(=O)OC)nc(SC)n1 | . | . | . | .
COCCn1c(SCC(=O)N2CCc3ccccc3C2)nc2cc(Cl)ccc2c1=O | . | . | . | .
O=C(Nc1ccccc1)Nc1ccc(F)c([N+](=O)[O-])c1 | . | . | 19.7 | .
COc1ccc(NC(=O)CC2C(=O)N(c3ccc(Cl)cc3)C(=S)N2NC(=O)c2cccc(F)c2)cc1 (stereo not given) | . | . | . | .
O=C(CN1c2cccc3cccc(c23)S1(=O)=O)NC1CCCCC1 | 70 | . | / | /
CN(C)c1ccc(NC(=O)Nc2ccc3snnc3c2)cc1 | . | . | 19.0 | .
N=C1/C(=C/c2cccs2)C(=O)N=C2SN=C(SCc3ccccc3)N12 | 101.8 | . | . | .
Cc1ccc(S(=O)(=O)c2cc3c(=O)n4ccccc4nc3n(Cc3ccco3)c2=N)cc1 | . | 65.6 | . | .
COC(=O)[C@@H](NC(=O)NC1CCN(Cc2ccccc2)CC1)C(C)C | . | . | . | .
Cc1ccc2nc(/C(C#N)=C\c3ccc(Oc4ccc(C(F)(F)F)cc4[N+](=O)[O-])cc3)[nH]c2c1 | . | . | . | .
CC(Oc1ccc(Cl)cc1)C(=O)Nc1ccccc1N1CCOCC1 (stereo not given) | . | 53 | / | /
CCCCc1nc2ccccc2c(NC(=O)CN(CC)CC)c1CCC | 98 | . | . | .
Cc1cc(C(=O)OCc2nnc(-c3ccccc3)o2)c(C)n1-c1ccccc1 | . | . | . | .
C=CCN(c1ccccc1)S(=O)(=O)c1cccc(C(=O)OCC(=O)NCCOC)c1 | 55 | . | . | .
CNC(=S)N1CCN(c2nc(-c3ccc(F)cc3)cs2)CC1 | . | . | / | /
COCCN1CCC(CO)C1 (stereo not given) | 62 | . | / | /
O=C(NNC(=S)NC(=O)c1sc2ccccc2c1Cl)c1ccc(Cl)cc1 | . | 210 | . | .
CCC(=O)OCC(=O)c1c(N)n(Cc2ccccc2)c(=O)n(C)c1=O | . | . | . | .
CCCS(=O)(=O)c1nc(S(=O)(=O)c2ccc(C)cc2)c(N2CCCC2)s1 | . | 89 | . | .
C#CCSc1nc(C)cc(C(=O)OCC)c1C#N | 82.2 | . | . | .
CCCn1c(=NC(=O)c2ccncc2)c(C#N)cc2c(=O)n3cccc(C)c3nc21 | . | . | / | /
SMILES | CRFBP-R2 block | CRFR2-BP ag | TRPN1 ag | TRPML3 agonist
C=CCOn1c(C)c(C(C)=O)c2c3nonc3ccc21 | . | . | . | .
CC1CN(C(=O)CCC(=O)N2CCN(c3ccccn3)CC2)c2ccccc2O1 (stereo not given) | . | . | / | /
CCOC(=O)C1CCN(Cc2nc(-c3ccc(OC)c(OC)c3)no2)CC1 | . | . | . | .
CCCN1C(=O)/C(=C/c2ccc(N3CCCC3)c(C)c2)NC1=S | . | 346.1 | 84.6 | 52.1
Oc1sc(C=Nc2ccccc2)c2ccccc12 | . | 123 | . | .
C/C=C/C=C/C(=O)OC(C)C(=O)Nc1cc([N+](=O)[O-])ccc1OC (stereo not given) | 112 | . | . | .
Cc1c(C2C(C#N)=C(N)N(c3cccc([N+](=O)[O-])c3)C3=C2C(=O)CCC3)cnn1C (stereo not given) | / | / | . | .
Cc1nc(S(=O)(=O)c2ccc(Cl)cc2)nc2c1CCC2 | . | . | . | .
CCN(CC)S(=O)(=O)c1cccc(C(=O)Nc2ccc3c(c2)OCO3)c1 | 55 | . | . | .
COCCN1CCC(CNCc2cn[nH]c2-c2ccc(C)c(C)c2)C1 (stereo not given) | . | . | . | .
CCN(CC(=O)Nc1ccc(N2CCOCC2)cc1)C(=O)COc1ccccc1OC | . | . | . | .
O=S(=O)(c1ccccc1)c1cnn(-c2ccccc2)c1-c1ccc(F)cc1 | 51.3 | . | . | .
COc1cc(OC)cc(-c2nnc(SCC(=O)N3c4ccccc4Sc4ccccc43)o2)c1 | . | . | . | .
CCCCn1c(=N)c(S(=O)(=O)c2ccc(Br)cc2)cc2c(=O)n3cccc(C)c3nc21 | . | 59.5 | / | /
CC1(C)CC(C)(O)N(Cc2ccccc2)C(=S)N1 (stereo not given) | . | . | . | .
Cc1ccc2[nH]c(C(=O)N/N=C/c3ccccc3C(=O)O)c(-c3ccccc3)c2c1 | . | 72 | / | /

Source: PubChem BioAssay (several laboratories)
